Laboratory results: ChEMBL document CHEMBL4368917, “Synthesis and Evaluation of a QS-17/18-Based Vaccine Adjuvant” (J Med Chem, 2019)
Active and inactive are the calls of the source. The rule behind the calls is not given here.

Columns and labels:
Mus musculus [1] = experiment: Potentiation of serum IgG/recombinant Porphyromonas gingivalis HagB induced-immune response in BALB/c mouse at 100 ug, sc immunized on day 14 and 28 after 42 days by ELISA; assay type: functional, organism-based
How it was run: (§1)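 Mice from Frederick Cancer Research were immunized with rHagB plus adjuvant (100 or 50 μg; adjuvant given at 1.0 mg/mL as solution or suspension with antigen). Retro-orbital blood was collected before and after immunization, and serum was stored at −20 °C. ELISA plates were coated with rHagB (1 μg/mL) in borate buffered saline pH 8.2; serial two-fold serum dilutions were run in duplicate.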

Mus musculus [2] = experiment: Potentiation of recombinant Porphyromonas gingivalis HagB induced Th1/Th2 immune response in BALB/c mouse assessed as increase in IgG1 levels at 50 ug, sc measured at week 4 and 6 by ELISA; assay type: functional, organism-based; how it was run: as §1
Mus musculus [3] = experiment: Potentiation of recombinant Porphyromonas gingivalis HagB induced Th1/Th2 immune response in BALB/c mouse assessed as increase in IgG2a levels at 100 ug, sc measured at week 4 and 6 by ELISA; assay type: functional, organism-based; how it was run: as §1
Mus musculus [4] = experiment: Potentiation of recombinant Porphyromonas gingivalis HagB induced Th1/Th2 immune response in BALB/c mouse assessed as increase in IgG2a levels at 50 ug, sc measured at week 4 and 6 by ELISA; assay type: functional, organism-based; how it was run: as §1
Mus musculus [5] = experiment: Potentiation of serum IgG/recombinant Porphyromonas gingivalis HagB induced immune response n BALB/c mouse at 100 ug, sc immunized on day 14 and 28 measured week 4 and 6 post immunization by ELISA; assay type: functional, organism-based; how it was run: as §1
Mus musculus [6] = experiment: Potentiation of recombinant Porphyromonas gingivalis HagB induced Th1/Th2 immune response in BALB/c mouse assessed as increase in IgG1 levels at 100 ug, sc measured at week 4 and 6 by ELISA; assay type: functional, organism-based; how it was run: as §1
[7] = Toxicity in BALB/c mouse assessed as effect on body weight at 50 to 100 ug, sc measured after 41 days; assay type: organism-based; conditions: in vivo, 984 h
How it was run: (§2)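 Mice were weighed before each immunization and on day 42 after the last immunization. Adjuvant was given with rHagB antigen at 100 μg, or at 50 μg for one group.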

[8] = Toxicity in BALB/c mouse assessed as effect on body weight at 100 ug, sc measured after 41 days; assay type: organism-based; conditions: in vivo, 984 h; how it was run: as §2
Mus musculus [9] = experiment: Potentiation of recombinant Porphyromonas gingivalis HagB induced Th1/Th2 immune response in BALB/c mouse assessed as increase in IgG1 levels at 100 ug, sc measured at week 4 by ELISA; assay type: functional, organism-based; how it was run: as §1

CCCCCCCCCCCCNC(=O)[C@H]1O[C@@H](O[C@H]2CC[C@]3(C)[C@H]4CC=C5[C@@H]6CC(C)(C)CC[C@]6(C(=O)O[C@@H]6O[C@H](C)[C@H](O)[C@H](O)[C@H]6O[C@@H]6O[C@@H](C)[C@H](O[C@@H]7OC[C@@H](O)[C@H](O[C@@H]8OC[C@@H](O)[C@H](O)[C@H]8O)[C@H]7O)[C@@H](O[C@@H]7O[C@H](CO)[C@@H](O)[C@H](O)[C@H]7O)[C@H]6O)[C@H](O)C[C@@]5(C)[C@]4(C)CC[C@H]3[C@]2(C)C=O)[C@H](O[C@@H]2O[C@H](CO)[C@H](O)[C@H](O)[C@H]2O)[C@@H](O[C@@H]2OC[C@@H](O)[C@H](O)[C@H]2O)[C@@H]1O
Activity (Mus musculus [1]): Active | Activity (Mus musculus [2]): Active | Activity (Mus musculus [3]): Active | Activity (Mus musculus [4]): Active | Activity (Mus musculus [5]): Active | Activity (Mus musculus [6]): Active | Activity [7]: Non-Toxic

CCCCCCCCCCCCNC(=O)[C@H]1O[C@@H](O[C@H]2CC[C@]3(C)[C@H]4CC=C5[C@@H]6CC(C)(C)CC[C@]6(C(=O)O[C@@H]6O[C@H](C)[C@H](O)[C@H](O)[C@H]6O[C@@H]6O[C@@H](C)[C@H](O[C@@H]7OC[C@@H](O)[C@H](O[C@@H]8OC[C@](O)(CO)[C@H]8O)[C@H]7O)[C@@H](O)[C@H]6O)[C@H](O)C[C@@]5(C)[C@]4(C)CC[C@H]3[C@]2(C)C=O)[C@H](O[C@@H]2O[C@H](CO)[C@H](O)[C@H](O)[C@H]2O)[C@@H](O[C@@H]2OC[C@@H](O)[C@H](O)[C@H]2O)[C@@H]1O
Activity [8]: Non-Toxic | Activity (Mus musculus [1]): inactive | Activity (Mus musculus [9]): inactive | Activity (Mus musculus [3]): inactive
